Results on 17 compounds are retold here after ChEMBL document CHEMBL1135907, “Novel 5-substituted 2,4-thiazolidinedione and 2,4-oxazolidinedione derivatives as insulin sensitizers with antidiabetic activities” (J Med Chem, 2002).

Tested on in the first test: not listed separately
Nature of the test: Plasma lipid-lowering activity at a dosage of 0.005% in the diet in KKA(y) mice.
Details: not given
The test is classed as functional, Mus musculus. The method in brief:
(§1)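 KKAy mice (9–13 weeks old), five per group, on powdered CE-2 diet containing compound at 0.001, 0.005 or 0.01% for 4 d. Plasma triglyceride from orbital-vein blood measured enzymatically and reported as maximum percent reduction from control; Dunnett's test; less than 10% reduction flagged.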
As to `Cc1oc(-c2ccccc2)nc1COc1ccc(CCCCCC2SC(=O)NC2=O)cc1` (centres undefined), the Activity is given as less than 10.

The compound `Cc1oc(-c2ccccc2)nc1CCOc1ccc(CCCCCC2OC(=O)NC2=O)cc1` (centres undefined) displayed an Activity of 17.

In the case of `Cc1oc(-c2ccccc2)nc1CCOc1ccc(/C=C/C=C2\SC(=O)NC2=O)cc1`, the Activity is 13.

On to `Cc1oc(-c2ccccc2)nc1CCOc1ccc(CCC2SC(=O)NC2=O)cc1` (centres undefined), for which the Activity came to 32.

In turn, `COc1cc(CCCC2SC(=O)NC2=O)ccc1OCc1nc(-c2ccccc2)oc1C` (centres undefined) returned an Activity of 58.

In turn, `Cc1oc(-c2ccccc2)nc1COc1ccc(CCC2OC(=O)NC2=O)cc1` (centres undefined) returned an Activity of 60.

As to `Cc1oc(-c2ccccc2)nc1CCOc1ccc(CCCCC2OC(=O)NC2=O)cc1` (centres undefined), the Activity is reported as 27.

In turn, `Cc1oc(-c2ccc3ccccc3c2)nc1COc1ccc(CCCC2OC(=O)NC2=O)cc1` (centres undefined) came in with an Activity of 72.

In turn, `Cc1oc(-c2ccccc2)nc1CCC(O)c1ccc(CCCC2OC(=O)NC2=O)cc1` (centres undefined) registered an Activity of 22.

`Cc1oc(-c2cc3ccccc3s2)nc1COc1ccc(CCCC2OC(=O)NC2=O)cc1` (centres undefined) had an Activity of 62.

In turn, `COc1cc(CCCC2OC(=O)NC2=O)ccc1OCc1nc(-c2ccco2)oc1C` (stereo in doubt; 64) came in with an Activity of 74.

Compound `Cc1oc(-c2ccco2)nc1COc1ccc(CCCC2OC(=O)NC2=O)cc1` (centres undefined) showed an Activity of 58.

Consider `Cc1oc(-c2ccccc2)nc1COc1ccc(CCCCC2SC(=O)NC2=O)cc1` (centres undefined), for which the Activity is 21.

Compound `Cc1oc(-c2ccccc2)nc1COc1ccc(CCC2SC(=O)NC2=O)cc1` (centres undefined) yielded an Activity of 15.

The compound `Cc1oc(-c2ccccc2)nc1COc1ccc(/C=C/C=C2/OC(=O)NC2=O)cc1` came in with an Activity of 29.

`Cc1oc(-c2ccccc2)nc1COc1ccc(CCCC2OC(=O)NC2=O)cc1` (centres undefined) returned an Activity of 83.

Regarding `Cc1oc(-c2ccccc2)nc1CCOc1ccc(CCC2OC(=O)NC2=O)cc1` (centres undefined), the Activity stood at 53.

Tested on in the next test: not listed separately
The experiment in a line: Plasma glucose-lowering activity at a dosage of 0.005% in the diet in KKA(y) mice. The test is classed as functional, Mus musculus.
Details: not given
The method in brief: (§2)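 KKAy mice (9–13 weeks old), five per group, grouped by blood glucose after 3 d on powdered CE-2 chow. Dietary admixture at 0.001, 0.005 or 0.01% for 4 d, food and water ad libitum. Orbital-vein plasma glucose measured enzymatically and expressed as maximum percent reduction versus control; Dunnett's test.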
In the case of `Cc1oc(-c2ccccc2)nc1COc1ccc(CCCCCC2SC(=O)NC2=O)cc1` (centres undefined), the Activity is 19.

For `Cc1oc(-c2ccccc2)nc1CCOc1ccc(CCCCCC2OC(=O)NC2=O)cc1` (centres undefined), the Activity is 23.

`Cc1oc(-c2ccccc2)nc1CCOc1ccc(/C=C/C=C2\SC(=O)NC2=O)cc1` gave an Activity of 13.

With `Cc1oc(-c2ccccc2)nc1CCOc1ccc(CCC2SC(=O)NC2=O)cc1` (centres undefined), the Activity is given as 14.

For the compound `COc1cc(CCCC2SC(=O)NC2=O)ccc1OCc1nc(-c2ccccc2)oc1C` (centres undefined), the Activity amounted to 54.

With `Cc1oc(-c2ccccc2)nc1COc1ccc(CCC2OC(=O)NC2=O)cc1` (centres undefined), the Activity is recorded as 63.

`Cc1oc(-c2ccccc2)nc1CCOc1ccc(CCCCC2OC(=O)NC2=O)cc1` (centres undefined) had an Activity of 27.

In turn, `Cc1oc(-c2ccc3ccccc3c2)nc1COc1ccc(CCCC2OC(=O)NC2=O)cc1` (centres undefined) showed an Activity of 55.

`Cc1oc(-c2ccccc2)nc1CCC(O)c1ccc(CCCC2OC(=O)NC2=O)cc1` (centres undefined): the Activity was 23.

In turn, `Cc1oc(-c2cc3ccccc3s2)nc1COc1ccc(CCCC2OC(=O)NC2=O)cc1` (centres undefined) returned an Activity of 48.

On to `COc1cc(CCCC2OC(=O)NC2=O)ccc1OCc1nc(-c2ccco2)oc1C` (stereo in doubt; 64), for which the Activity is 58.

With `Cc1oc(-c2ccco2)nc1COc1ccc(CCCC2OC(=O)NC2=O)cc1` (centres undefined), the Activity worked out at 61.

`Cc1oc(-c2ccccc2)nc1COc1ccc(CCCCC2SC(=O)NC2=O)cc1` (centres undefined) returned an Activity of 22.

With `Cc1oc(-c2ccccc2)nc1COc1ccc(CCC2SC(=O)NC2=O)cc1` (centres undefined), the Activity stood at 24.

`Cc1oc(-c2ccccc2)nc1COc1ccc(/C=C/C=C2/OC(=O)NC2=O)cc1` yielded an Activity of 23.

As for `Cc1oc(-c2ccccc2)nc1COc1ccc(CCCC2OC(=O)NC2=O)cc1` (centres undefined), the Activity was 61.

Regarding `Cc1oc(-c2ccccc2)nc1CCOc1ccc(CCC2OC(=O)NC2=O)cc1` (centres undefined), the Activity is recorded as 56.

Tested on in a further test: not listed separately
The experiment in a line: Plasma lipid-lowering activity at a dosage of 0.001% in the diet in KKAy mice.
Details: not given
It counts as functional, Mus musculus. An outline of the steps:
as §1
For `COc1cc(CCCC2SC(=O)NC2=O)ccc1OCc1nc(-c2ccccc2)oc1C` (centres undefined), the Activity is 24.

`Cc1oc(-c2ccccc2)nc1COc1ccc(CCC2OC(=O)NC2=O)cc1` (centres undefined): the Activity is on record as 13.

The compound `Cc1oc(-c2ccc3ccccc3c2)nc1COc1ccc(CCCC2OC(=O)NC2=O)cc1` (centres undefined) returned an Activity of 40.

`Cc1oc(-c2cc3ccccc3s2)nc1COc1ccc(CCCC2OC(=O)NC2=O)cc1` (centres undefined) gave an Activity of 24.

`COc1cc(CCCC2OC(=O)NC2=O)ccc1OCc1nc(-c2ccco2)oc1C` (stereo in doubt; 64) displayed an Activity of less than 10.

Compound `Cc1oc(-c2ccccc2)nc1COc1ccc(CCCC2OC(=O)NC2=O)cc1` (centres undefined) showed an Activity of 55.

With `Cc1oc(-c2ccccc2)nc1CCOc1ccc(CCC2OC(=O)NC2=O)cc1` (centres undefined), the Activity is given as 15.

Tested on in the next test: not listed separately
The experiment in a line: Plasma glucose-lowering activity at a dosage of 0.001% in the diet in KKAy mice. It counts as functional, Mus musculus.
Details: not given
An outline of the steps:
as §2
In turn, `COc1cc(CCCC2SC(=O)NC2=O)ccc1OCc1nc(-c2ccccc2)oc1C` (centres undefined) registered an Activity of 12.

In the case of `Cc1oc(-c2ccccc2)nc1COc1ccc(CCC2OC(=O)NC2=O)cc1` (centres undefined), the Activity turned out to be 28.

`Cc1oc(-c2ccc3ccccc3c2)nc1COc1ccc(CCCC2OC(=O)NC2=O)cc1` (centres undefined) had an Activity of 45.

In turn, `Cc1oc(-c2cc3ccccc3s2)nc1COc1ccc(CCCC2OC(=O)NC2=O)cc1` (centres undefined) returned an Activity of 25.

On to `COc1cc(CCCC2OC(=O)NC2=O)ccc1OCc1nc(-c2ccco2)oc1C` (stereo in doubt; 64), for which the Activity is 39.

Turning to `Cc1oc(-c2ccco2)nc1COc1ccc(CCCC2OC(=O)NC2=O)cc1` (centres undefined), the Activity is given as 38.

For `Cc1oc(-c2ccccc2)nc1COc1ccc(CCCC2OC(=O)NC2=O)cc1` (centres undefined), the Activity worked out at 53.

On to `Cc1oc(-c2ccccc2)nc1CCOc1ccc(CCC2OC(=O)NC2=O)cc1` (centres undefined), for which the Activity was found to be 18.

A further test deals with T1, RXR alpha/PPAR gamma (Homo sapiens, UniProt P19793+P37231).
T1 sequence (P37231 whole entry): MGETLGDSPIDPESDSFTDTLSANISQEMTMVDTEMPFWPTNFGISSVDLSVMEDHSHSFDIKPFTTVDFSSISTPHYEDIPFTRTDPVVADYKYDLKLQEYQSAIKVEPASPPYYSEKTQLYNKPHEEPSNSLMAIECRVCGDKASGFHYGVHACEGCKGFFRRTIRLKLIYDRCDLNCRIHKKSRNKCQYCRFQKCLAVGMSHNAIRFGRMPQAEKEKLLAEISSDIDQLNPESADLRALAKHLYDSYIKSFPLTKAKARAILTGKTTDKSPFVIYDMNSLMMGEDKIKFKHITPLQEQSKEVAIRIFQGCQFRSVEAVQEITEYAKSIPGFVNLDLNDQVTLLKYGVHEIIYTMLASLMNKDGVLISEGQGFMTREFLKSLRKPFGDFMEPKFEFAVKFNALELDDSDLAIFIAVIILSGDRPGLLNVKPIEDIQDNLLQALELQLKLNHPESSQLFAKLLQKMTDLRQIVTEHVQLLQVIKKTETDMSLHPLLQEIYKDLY
T1 sequence (P19793 whole entry): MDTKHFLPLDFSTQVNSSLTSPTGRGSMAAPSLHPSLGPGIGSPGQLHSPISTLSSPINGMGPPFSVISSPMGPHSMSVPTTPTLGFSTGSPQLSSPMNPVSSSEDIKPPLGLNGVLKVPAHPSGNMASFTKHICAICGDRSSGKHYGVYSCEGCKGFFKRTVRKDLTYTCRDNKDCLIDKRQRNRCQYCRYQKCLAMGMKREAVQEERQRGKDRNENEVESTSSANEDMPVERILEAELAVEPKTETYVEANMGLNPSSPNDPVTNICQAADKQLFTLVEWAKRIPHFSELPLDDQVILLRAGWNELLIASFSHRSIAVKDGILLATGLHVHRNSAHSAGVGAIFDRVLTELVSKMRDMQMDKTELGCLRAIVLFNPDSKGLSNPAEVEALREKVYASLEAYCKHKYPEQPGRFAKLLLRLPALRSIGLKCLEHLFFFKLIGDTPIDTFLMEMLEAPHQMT
Nature of the test: Transcriptional activation in COS cells expressing PPAR gamma and RXR alpha.
Details: not given
As a reminder, the EC50 is the midpoint of the concentration-response curve. Consider `Cc1oc(-c2ccc3ccccc3c2)nc1COc1ccc(CCCC2OC(=O)NC2=O)cc1` (centres undefined), for which it took 0.0293 µM to reach a half-maximal effect (EC50). This lies in the double-digit nanomolar range.

On to `COc1cc(CCCC2OC(=O)NC2=O)ccc1OCc1nc(-c2ccco2)oc1C` (stereo in doubt; 64), for which the EC50 turned out to be 0.0241 µM.

`Cc1oc(-c2ccccc2)nc1COc1ccc(CCCC2OC(=O)NC2=O)cc1` (centres undefined) returned an EC50 of 0.119 µM.

The species entered for another test is Rattus norvegicus. Nature of the test: Effective dose for 25% reduction in plasma glucose-lowering activity in Wistar fatty rats. It counts as functional.
Details: not given
The method in brief:
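Wistar fatty rats (10–15 weeks old), five per group, allocated by plasma glucose and triglyceride. Oral dosing by stomach tube once daily for 6 d at three doses, suspended in 0.5% methyl cellulose; CE-2 pellets and water ad libitum. Tail-vein plasma glucose measured; ED25 taken from the three-dose response by linear regression.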
`COc1cc(CCCC2OC(=O)NC2=O)ccc1OCc1nc(-c2ccco2)oc1C` (stereo in doubt; 64): the ED25 stood at 0.069 mg/kg/day.

The same test, now with this note: Rattus norvegicus, Plasma; read-out: ED25.
Consider `Cc1oc(-c2ccc3ccccc3c2)nc1COc1ccc(CCCC2OC(=O)NC2=O)cc1` (centres undefined), for which the ED25 came to 0.178 mg/kg/day.

`Cc1oc(-c2ccccc2)nc1COc1ccc(CCCC2OC(=O)NC2=O)cc1` (centres undefined): the ED25 is 0.078 mg/kg/day.

The species named for another test is Mus musculus. The experiment in a line: Effective dose for 25% reduction in plasma glucose-lowering activity of KKAy mice. It counts as functional.
Details: not given
The method in brief: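 KKAy mice (9–13 weeks old), five per group, allocated by blood glucose after 3 d on powdered CE-2 chow. Compounds given as dietary admix at three levels chosen from first screening, 4 d ad libitum. Orbital-vein plasma glucose assayed enzymatically. Dose in mg/kg/d computed from food intake and body weight; ED25 derived by linear regression.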
For the compound `COc1cc(CCCC2SC(=O)NC2=O)ccc1OCc1nc(-c2ccccc2)oc1C` (centres undefined), the ED25 was found to be 3.17 mg/kg/day.

In the case of `Cc1oc(-c2ccccc2)nc1COc1ccc(CCC2OC(=O)NC2=O)cc1` (centres undefined), the ED25 turned out to be 1.31 mg/kg/day.

As to `Cc1oc(-c2ccccc2)nc1COc1ccc(CCCC2OC(=O)NC2=O)cc1` (centres undefined), the ED25 is 0.402 mg/kg/day.

Compound `Cc1oc(-c2ccccc2)nc1CCOc1ccc(CCC2OC(=O)NC2=O)cc1` (centres undefined) gave an ED25 of 4.83 mg/kg/day.
